Results reported in publication PMC4902274 (Hypertension, 2014).
One block for each molecule: values may come before it.

Experiments:
SH-SY5Y cells = assay: Intracellular calcium / calcium influx in SH-SY5Y cells; assay type: cell-based, human; conditions: for inhibition of prorenin-induced calcium influx: 1 μmol/L inhibitor
PRR = conditions: cited from earlier work
hypertensive RA mice [1] = conditions: systemic enalapril; cited from earlier work
[2] = system: ERK-1/2 phosphorylation, Neuro-2A cells; assay: ERK-1/2 phosphorylation in Neuro-2A cells; assay type: cell-based, mouse
Method in brief: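 Neuro-2A cells were kept in serum-free medium overnight, then pretreated with losartan 10 μmol/L for 30 minutes. They were then exposed for 15 minutes to prorenin (4 nmol/L), HRP (1 μmol/L) or test peptide (1 μmol/L). Total and phosphorylated ERK-1/2 were measured by Western blot. PRR knockdown cells were transfected with AAV-PRR-shRNA for 3 days.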

[3] = system: DOCA-salt hypertensive mice; assay type: in vivo, mouse; conditions: losartan 3 mmol/L, 10-minute icv infusion, n=5
Method in brief: (§1)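 Test compound, scrambled peptide (1 mmol/L, control) or losartan was infused intracerebroventricularly over 10 minutes into hypertensive mice. BP was traced in real time before, during and after the infusion. The read-out was change in mean arterial pressure (ΔMAP).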

[4] = system: prorenin-induced hypertension, C57Bl/6J mice; conditions: cited from earlier work
normotensive SHAM mice = assay: Acute intracerebroventricular infusion, BP in normotensive SHAM mice; assay type: in vivo, mouse; conditions: icv PRO20 1 mmol/L or losartan 3 mmol/L, n=4
[5] = system: DOCA-salt hypertension, mice; conditions: icv infusion of losartan; cited from earlier work
hypertensive RA mice [6] = assay: Acute intracerebroventricular infusion, BP in renin-angiotensinogen; assay type: in vivo, mouse; conditions: losartan 3 mmol/L, 10-minute icv infusion, n=4
Method in brief: as §1

[7] = system: diabetic hypertensive rats; conditions: cited from earlier work
[8] = system: spontaneously hypertensive rats; conditions: cited from earlier work
prorenin = conditions: cited from earlier work
ERK-1/2 = conditions: cited from earlier work
diabetic nephropathy = conditions: cited from earlier work
[9] = system: prorenin-induced hypertension, C57Bl/6J mice; assay: Pressor response to acute intracerebroventricular infusion of mouse prorenin; assay type: in vivo; conditions: mouse prorenin 2.4 μmol/L + scrambled peptide 100 μmol/L, 3 μL/min for 10 minutes, icv
[10] = molecular target: (pro)renin receptor (PRR), mouse brain (Mus musculus, UniProt Q9CYN9); assay: PRO20-FITC fluorescence binding to mouse brain sections; conditions: PRO20-FITC 5 nmol/L, unlabeled mouse prorenin 1 μmol/L, mouse PVN
Method in brief: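 Mouse PVN sections were incubated with FITC-labelled test peptide, 5 nmol/L with or without unlabelled mouse prorenin 1 μmol/L. For a concentration series (1, 2, 5, 10, 20 nmol/L), n=5–6 per concentration. PVN from neuron-specific PRR-knockout mice was also examined. Nuclei were stained with DAPI. Relative fluorescence units were total fluorescence density minus background per image.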

[11] = molecular target: (pro)renin receptor (PRR), human brain (Homo sapiens, UniProt O75787); assay: PRO20-FITC fluorescence binding to human brain sections; conditions: PRO20-FITC 1 nmol/L, unlabeled human prorenin 1 μmol/L, human PVN
Method in brief: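 Human PVN sections were incubated with FITC-labelled test peptide, 1 nmol/L with or without unlabelled human prorenin 1 μmol/L. For a concentration series (0.2, 0.5, 1, 2, 5 nmol/L), n=5–6 per concentration. Nuclei were stained with DAPI. Relative fluorescence units were total fluorescence density minus background in each image.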

[12] = system: plasminogen-activator inhibitor 1 release; conditions: prorenin 4 nmol/L; cited from earlier work
[13] = human prorenin 4 nmol/L, n=7–11/group

(pro)renin receptor (PRR), human brain, sequence (O75787 17-350): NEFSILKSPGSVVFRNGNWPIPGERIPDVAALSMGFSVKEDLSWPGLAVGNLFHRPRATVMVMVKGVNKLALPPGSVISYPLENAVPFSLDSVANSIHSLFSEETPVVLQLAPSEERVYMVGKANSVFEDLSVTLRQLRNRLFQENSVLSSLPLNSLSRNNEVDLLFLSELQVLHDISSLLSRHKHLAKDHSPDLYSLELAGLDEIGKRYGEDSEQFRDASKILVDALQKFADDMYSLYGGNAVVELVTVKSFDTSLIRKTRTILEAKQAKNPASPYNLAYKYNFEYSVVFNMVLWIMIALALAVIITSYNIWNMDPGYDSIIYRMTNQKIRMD
(pro)renin receptor (PRR), mouse brain, sequence (Q9CYN9 18-350): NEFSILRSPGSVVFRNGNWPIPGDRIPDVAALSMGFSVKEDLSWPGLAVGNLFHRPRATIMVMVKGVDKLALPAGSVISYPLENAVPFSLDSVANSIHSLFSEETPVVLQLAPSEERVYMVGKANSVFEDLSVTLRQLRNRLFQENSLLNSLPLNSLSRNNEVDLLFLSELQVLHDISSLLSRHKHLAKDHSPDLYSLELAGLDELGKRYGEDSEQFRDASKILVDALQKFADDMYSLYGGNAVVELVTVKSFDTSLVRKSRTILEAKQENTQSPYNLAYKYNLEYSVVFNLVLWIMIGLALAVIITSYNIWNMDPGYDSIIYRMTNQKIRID

Molecule: Nc1ncnc2c1ncn2[C@@H]1O[C@H](COP(=O)(O)OP(=O)(O)OP(=O)(O)O)[C@@H](O)[C@H]1O [ATP]
intracellular calcium in SH-SY5Y cells (SH-SY5Y cells; ATP 1 μmol/L, Fluo-4-AM, n=7–11/group): increased intracellular calcium

Molecule: COCCCOc1cc(C[C@@H](C[C@H](N)[C@@H](O)C[C@H](C(=O)NCC(C)(C)C(N)=O)C(C)C)C(C)C)ccc1OC [aliskiren]
effect on renin or prorenin binding to the PRR (PRR): does not alter renin or prorenin binding to the PRR

Molecule: C[C@H](CS)C(=O)N1CCC[C@H]1C(=O)O [captopril]
inhibition of prorenin-induced calcium influx (SH-SY5Y cells; [13]): completely blocked

Molecule: CCOC(=O)[C@H](CCc1ccccc1)N[C@@H](C)C(=O)N1CCC[C@H]1C(=O)O [enalapril]
effect on BP in RA mice, systemic (hypertensive RA mice [1]): did not normalize BP

Molecule: CCCCc1nc(Cl)c(CO)n1Cc1ccc(-c2ccccc2-c2nn[nH]n2)cc1 [losartan]
inhibition of prorenin-induced ERK-1/2 phosphorylation ([2]; losartan, prorenin): partially blocked
effect on mean arterial BP (MAP) [3]: reduced mean arterial BP
effect on prorenin-induced hypertension ([4]; icv infusion of losartan): abolishes prorenin-induced hypertension
effect on MAP in normotensive mice (normotensive SHAM mice): did not alter MAP
inhibition of prorenin-induced calcium influx (SH-SY5Y cells; [13]): completely blocked
inhibition of Ang II-induced intracellular calcium increase (SH-SY5Y cells; losartan 1 μmol/L vs Ang II 10 nmol/L, n=7–11/group): blocked
effect on development of DOCA-salt hypertension [5]: totally prevents the development of DOCA-salt hypertension
effect on mean arterial BP (MAP) (hypertensive RA mice [6]): reduced mean arterial BP

Molecule: Ang II: major bioactive peptide of the RAS
intracellular calcium in SH-SY5Y cells (SH-SY5Y cells; Ang II 10 nmol/L, Fluo-4-AM, n=7–11/group): increased intracellular calcium levels

Molecule: RILLKKMPSV [HRP]
effect on beneficial effects of aliskiren on vascular dysfunction [7]: counteracts the beneficial effects of aliskiren
effect on cardiac fibrosis [8]: attenuates the development of cardiac fibrosis
phosphorylated ERK-1/2 levels, peptide alone ([2]; PRO20 or HRP alone, 1 μmol/L, 15 minutes, losartan 10 μmol/L): unaffected
conformational change and nonproteolytic activation of prorenin on binding to PRR (prorenin): inhibits the conformational change and nonproteolytic activation of prorenin
ERK-1/2 phosphorylation in the retina (ERK-1/2): increases phosphorylation of extracellular signal–regulated protein kinase 1 and 2
effect on diabetic nephropathy in rats (diabetic nephropathy; development): prevent the development of diabetic nephropathy in rats without affecting hyperglycemia
effect on established diabetic nephropathy in rats (diabetic nephropathy; established): induce regression of established diabetic nephropathy
inhibition of binding of prorenin to the PRR (PRR): no direct inhibitory effect on the binding of prorenin to the PRR

inhibition of PRO20-FITC binding by unlabeled prorenin [10]: completely blocked
B1: mouse prorenin: unlabeled mouse prorenin (protein, UniProt P06281 22-402, looked up)
pro-form: LPTRTATFERIPLKKMPSVREILEERGVDMTRLSAEWGVFTKRPSLTNLTSPVVLTNYLNTQYYGEIGIGTPPQTFKVIFDTGSANLWVPSTKCSRLYLACGIHSLYESSDSSSYMENGSDFTIHYGSGRVKGFLSQDSVTVGGITVTQTFGEVTELPLIPFMLAKFDGVLGMGFPAQAVGGVTPVFDHILSQGVLKEEVFSVYYNRGSHLLGGEVVLGGSDPQHYQGNFHYVSISKTDSWQITMKGVSVGSSTLLCEEGCAVVVDTGSSFISAPTSSLKLIMQALGAKEKRIEEYVVNCSQVPTLPDISFDLGGRAYTLSSTDYVLQYPNRRDKLCTLALHAMDIPPPTGPVWVLGATFIRKFYTEFDRHNNRIGFALAR
modifications: pro-form
BP in conscious wild-type mice ([4]; icv mouse prorenin 2.4 μmol/L, conscious wild-type C57Bl/6J mice): increases BP
BP during intracerebroventricular infusion of prorenin [9]: induced a rapid increase in BP

inhibition of PRO20-FITC binding by unlabeled prorenin [11]: eliminated PRO20-FITC binding
B2: human prorenin: unlabeled human prorenin (protein, UniProt P00797 24-406, looked up)
pro-form: LPTDTTTFKRIFLKRMPSIRESLKERGVDMARLGPEWSQPMKRLTLGNTTSSVILTNYMDTQYYGEIGIGTPPQTFKVVFDTGSSNVWVPSSKCSRLYTACVYHKLFDASDSSSYKHNGTELTLRYSTGTVSGFLSQDIITVGGITVTQMFGEVTEMPALPFMLAEFDGVVGMGFIEQAIGRVTPIFDNIISQGVLKEDVFSFYYNRDSENSQSLGGQIVLGGSDPQHYEGNFHYINLIKTGVWQIQMKGVSVGSSTLLCEDGCLALVDTGASYISGSTSSIEKLMEALGAKKRLFDYVVKCNEGPTLPDISFHLGGKEYTLTSADYVFQESYSSKKLCTLAIHAMDIPPPTGPTWALGATFIRKFYTEFDRRNNRIGFALAR
modifications: pro-form
intracellular calcium in SH-SY5Y cells (SH-SY5Y cells; [13]): increased neuronal intracellular calcium
calcium influx induced relative to Ang II (SH-SY5Y cells; human prorenin vs Ang II, SH-SY5Y cells): to a degree similar to that of Ang II

B3: prorenin: prorenin; species not stated at the place (protein, UniProt P00797 24-406, looked up)
pro-form: B2 pro-form
modifications: pro-form
Ang II-dependent plasminogen-activator inhibitor 1 release [12]: increased Ang II–dependent plasminogen-activator inhibitor 1 release
ERK-1/2 phosphorylation ([2]; prorenin alone, serum-free medium): markedly increased ERK-1/2 phosphorylation
